This note sets out measurements from ChEMBL document CHEMBL3243964, “Biomolecules bearing the S- or SeAsMe2 function: amino acid and steroid derivatives” (J Med Chem, 1979).

The source made the active and inactive calls. The rule behind the calls is not given here. Bounds are passed on as bounds.

The species named for one series is Mus musculus. Briefly: Toxicity in mouse allografted with mouse L1210 cells. The series is classed as organism-based.
Series [1] concerns L1210. Briefly: Carcinostatic activity against mouse L1210 cells allografted in mouse assessed as increase in survival at 100 mg/kg relative to control. It counts as functional.
The test system of series [2] is Staphylococcus aureus. Briefly: Bacteriostatic activity against Staphylococcus aureus 209 cultured in nutrient broth. The series is classed as functional, organism-based. In short, it runs like this:
(§1)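 Bacteria grown in nutrient broth with the compound. Read-out is inhibition of growth, with total inhibition scored. Gram-negative (K. pneumoniae) and Gram-positive strains were tested.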

The test system of series [3] is Staphylococcus aureus. Kind of series: Bacteriostatic activity against Staphylococcus aureus 209. It counts as functional.
The test system of series [4] is L1210. Briefly: Carcinostatic activity against mouse L1210 cells allografted in mouse assessed as increase in survival at 50 mg/kg relative to control. The series is classed as functional.
A further series deals with Klebsiella pneumoniae. Kind of series: Bacteriostatic activity against Klebsiella pneumoniae. It counts as functional, organism-based. In short, it runs like this: as §1
Series [5] relates to L1210. Kind of series: Carcinostatic activity against mouse L1210 cells allografted in mouse assessed as increase in life span at 500 mg/kg relative to control. It counts as functional. In outline: (§2)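 Mice bearing L1210 lymphoid leukemia, tested externally. Read-out is percent increased life span (ILS) of treated versus control animals at the dose shown in mg/kg.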
Series [6] deals with L1210. Briefly: Carcinostatic activity against mouse L1210 cells allografted in mouse assessed as increase in life span at 100 mg/kg relative to control. The series is classed as functional. In outline: as §2

By T/C is commonly meant the ratio of treated to control. Consider `C[As](C)SCC[C@H](NC(=O)[C@@H](N)CCS[As](C)C)C(=O)O`, for which, in the series listed under Mus musculus, the Activity was over 200 mg/kg. Also, the T/C in the series with L1210 [1] came to 144%.
With `C[As](C)SCC(N)C(=O)O` (racemic), the “growth inhibition (GI)” value in the series on Staphylococcus aureus [2] is “Active”. For the same compound, in the series with Staphylococcus aureus [3], the “inhibition zone (IZ)” value is 15 mm. In addition, in the series with L1210 [4], the T/C is reported as 110%. In the series listed under Mus musculus, this compound showed an Activity of 200 mg/kg.
Regarding `C[As](C)SC[C@H](NC(=O)CC[C@H](N)C(=O)O)C(=O)NCC(=O)O` [DARINAPARSIN], the “growth inhibition (GI)” value in the series with Staphylococcus aureus [2] is “Active”. In addition, the “inhibition zone (IZ)” value in the series with Staphylococcus aureus [3] amounted to 20 mm. In the series with Klebsiella pneumoniae, the outcome was Active. Also, the figures for the Activity in the series filed under Mus musculus and in the series with L1210 [5] were 400 mg/kg and 33%, respectively. Moreover, the T/C in the series with L1210 [1] stood at 164%.
`C[As](C)SCC[C@@H](CCCCC(=O)O)S[As](C)C`: the T/C in the series with L1210 [4] is 128%. The Activity in the series on L1210 [6] amounted to 33%; in the series filed under Mus musculus, 100 mg/kg.
